Results from paper PMC5615865 (Research in Pharmaceutical Sciences, 2017).

Experiments:
[1] = molecular target: Jack bean urease (Canavalia ensiformis, UniProt P07374); assay: Urease inhibitory assay; format: biochemical; settings: urea 25 mM, pH 7.4, 37°C, triplicate
Outline: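 Enzyme solution (2 mg/mL stock) was mixed with urea and test compound at various concentrations in 100 mM sodium phosphate, pH 7.4, then incubated 30 min at 37°C. An aliquot was taken into phenol–nitroprusside and alkaline hypochlorite–NaOH reagents and incubated a further 30 min at 37°C, and A625 was read. % inhibition was calculated against the solvent-plus-enzyme control, and IC50 was fitted. Run in triplicate with a hydroxyurea standard.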

[2] = no reference given; cited from earlier work

Chain of Jack bean urease (P07374 whole entry, looked up): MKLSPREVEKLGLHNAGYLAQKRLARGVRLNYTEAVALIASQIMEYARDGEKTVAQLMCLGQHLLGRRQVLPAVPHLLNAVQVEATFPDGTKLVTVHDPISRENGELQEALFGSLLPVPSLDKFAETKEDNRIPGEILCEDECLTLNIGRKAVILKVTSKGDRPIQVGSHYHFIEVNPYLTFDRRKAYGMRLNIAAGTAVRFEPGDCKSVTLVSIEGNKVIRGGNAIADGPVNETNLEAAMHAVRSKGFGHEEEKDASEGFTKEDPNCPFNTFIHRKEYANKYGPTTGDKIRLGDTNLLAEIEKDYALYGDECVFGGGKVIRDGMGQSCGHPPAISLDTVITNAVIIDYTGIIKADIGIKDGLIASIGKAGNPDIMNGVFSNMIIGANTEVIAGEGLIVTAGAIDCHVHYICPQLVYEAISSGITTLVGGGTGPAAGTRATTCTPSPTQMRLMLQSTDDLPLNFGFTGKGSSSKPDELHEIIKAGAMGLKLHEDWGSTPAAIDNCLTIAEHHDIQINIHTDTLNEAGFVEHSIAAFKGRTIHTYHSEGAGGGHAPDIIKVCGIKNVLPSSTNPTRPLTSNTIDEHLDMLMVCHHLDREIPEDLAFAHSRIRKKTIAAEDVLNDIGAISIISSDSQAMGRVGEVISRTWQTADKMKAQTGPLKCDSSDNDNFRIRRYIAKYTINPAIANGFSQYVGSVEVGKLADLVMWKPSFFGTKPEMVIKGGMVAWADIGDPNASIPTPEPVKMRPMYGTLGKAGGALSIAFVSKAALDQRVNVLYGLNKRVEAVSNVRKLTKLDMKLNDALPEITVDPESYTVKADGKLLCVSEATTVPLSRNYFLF

IC50 [1] | Structure (SMILES) | pKa [2]
100 µM | NC(=O)NO [hydroxyurea] | –
– | COC(=O)CC(C)=O [methyl acetoacetate] | 11.0
